# Test results reported in ChEMBL document CHEMBL2384906, “Biological activity, design, synthesis and structure activity relationship of some novel derivatives of curcumin containing sulfonamides” (Eur J Med Chem, 2013).
# Active and inactive are the calls of the source. No cut-off for these calls is given here.
# Legend:
# Mus musculus = assay: Antiinflammatory activity in mouse assessed as inhibition of carrageenan-induced increase in paw volume at 200 mg/kg administered 1 hr prior to carrageenan challenge measured after 3 hrs relative to control; type: functional
# In short: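 Mice were fasted 2 h and placed in groups of five. Controls received saline i.p. Phenylbutazone was given at 100 mg/kg i.p., curcumin at 200 mg/kg i.p., and derivatives at 200 mg/kg. After 1 h, 0.1 mL of 1% carrageenan in saline was injected subplantar into the right hind paw. Paw volume was followed by plethysmometer for 3 h, and % inhibition was calculated as (Vc − Vt)/Vc × 100.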
# HCT-116 = assay: Cytotoxicity against human HCT116 cells after 24 hrs by MTT assay; type: functional, cell-based
# In short: (§1)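 The MTT assay seeded 5 × 10⁴ cells per well and grew them 24 h in RPMI 1640 with compound at 2.5–200 µM. Medium without cells was the blank and adriamycin the positive control. MTT was added for 4 h at 37 °C, formazan was solubilised, and absorbance was read at 570 nm. IC50 is the concentration that cuts viability 50% against untreated cells.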
# QG-56 = assay: Cytotoxicity against human QG56 cells after 24 hrs by MTT assay; type: functional, cell-based; in short: as §1
# HeLa = assay: Cytotoxicity against human HeLa cells after 24 hrs by MTT assay; type: functional, cell-based; in short: as §1
# HepG2 = assay: Cytotoxicity against human HepG2 cells after 24 hrs by MTT assay; type: functional, cell-based; in short: as §1
# Trichoderma viride [1] = assay: Antifungal activity against Trichoderma viride MTCC 1107 after 48 hrs; type: functional; conditions: MTCC 1107, 48 h
# Trichoderma viride [2] = assay: Antifungal activity against Trichoderma viride MTCC 1107 assessed as zone of inhibition at 20 uM after 48 hrs by disc diffusion method; type: functional
# In short: (§2)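 Spores from 4-day potato dextrose agar cultures, suspended in sterile water at 1.5 × 10⁵ CFU/mL. 0.2 mL was spread on potato dextrose agar. 5 mm filter-paper discs soaked with test compound were laid on the lawn. Incubation was 48 h at 28 °C, then the inhibition zone was measured in mm. Fluconazole was the positive control and acetone the negative control.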
# Trichoderma viride [3] = assay: Antifungal activity against Trichoderma viride MTCC 1107 assessed as zone of inhibition at 40 uM after 48 hrs by disc diffusion method; type: functional; conditions: MTCC 1107, 48 h, read-out: IZ; in short: as §2
# Trichoderma viride [4] = assay: Antifungal activity against Trichoderma viride MTCC 1107 assessed as zone of inhibition at 80 uM after 48 hrs by disc diffusion method; type: functional; conditions: MTCC 1107, 48 h, read-out: IZ; in short: as §2
# Curvularia lunata [5] = assay: Antifungal activity against Curvularia lunata MTCC 581 after 48 hrs; type: functional; conditions: MTCC 581, 48 h
# Curvularia lunata [6] = assay: Antifungal activity against Curvularia lunata MTCC 581 assessed as zone of inhibition at 20 uM after 48 hrs by disc diffusion method; type: functional; in short: as §2
# Curvularia lunata [7] = assay: Antifungal activity against Curvularia lunata MTCC 581 assessed as zone of inhibition at 40 uM after 48 hrs by disc diffusion method; type: functional; in short: as §2
# Aspergillus flavus [8] = assay: Antifungal activity against Aspergillus flavus MTCC 1021 after 48 hrs; type: functional
# Curvularia lunata [9] = assay: Antifungal activity against Curvularia lunata MTCC 581 assessed as zone of inhibition at 80 uM after 48 hrs by disc diffusion method; type: functional; conditions: MTCC 581, 48 h, read-out: IZ; in short: as §2
# Aspergillus flavus [10] = assay: Antifungal activity against Aspergillus flavus MTCC 1021 assessed as zone of inhibition at 80 uM after 48 hrs by disc diffusion method; type: functional; in short: as §2
# Aspergillus niger [11] = assay: Antifungal activity against Aspergillus niger MTCC 1108 after 48 hrs; type: functional; conditions: MTCC 1108, 48 h
# Aspergillus niger [12] = assay: Antifungal activity against Aspergillus niger MTCC 1108 assessed as zone of inhibition at 20 uM after 48 hrs by disc diffusion method; type: functional; in short: as §2
# Aspergillus niger [13] = assay: Antifungal activity against Aspergillus niger MTCC 1108 assessed as zone of inhibition at 40 uM after 48 hrs by disc diffusion method; type: functional; in short: as §2
# Aspergillus niger [14] = assay: Antifungal activity against Aspergillus niger MTCC 1108 assessed as zone of inhibition at 80 uM after 48 hrs by disc diffusion method; type: functional; conditions: MTCC 1108, 48 h, read-out: IZ; in short: as §2
# Escherichia coli [15] = assay: Antimicrobial activity against Escherichia coli ATCC 35218 after 24 hrs by broth micro serial dilution method; type: functional; conditions: ATCC 35218, 24 h
# In short: (§3)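 This was broth microdilution in autoclaved Mueller-Hinton broth. 150 µL of compound per well was serially diluted […], and 50 µL of test organism was added. Plates were incubated 24 h at 37 °C and optical density was read.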
# Escherichia coli [16] = assay: Antimicrobial activity against Escherichia coli ATCC 35218 assessed as diameter of inhibition zone at 20 uM after 24 hrs by Kirby -Baur disc diffusion method; type: functional
# In short: (§4)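 Kirby-Bauer disc diffusion was used. Acetone stocks (160 µM) were serially doubled down to 80, 40 and 20 µM. 4 µL of each went onto 5 mm sterile paper discs, which were dried 30 min at 50 °C. Inoculum was 1.5 × 10⁸ CFU/mL diluted to 3 × 10² CFU/mL, and 50 µL was spread on Mueller-Hinton agar. After 24 h at 37 °C the inhibition-zone diameter was measured. Ciprofloxacin served as positive control.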
# Escherichia coli [17] = assay: Antimicrobial activity against Escherichia coli ATCC 35218 assessed as diameter of inhibition zone at 40 uM after 24 hrs by Kirby -Baur disc diffusion method; type: functional; conditions: ATCC 35218, 24 h, read-out: DIZ; in short: as §4
# Escherichia coli [18] = assay: Antimicrobial activity against Escherichia coli ATCC 35218 assessed as diameter of inhibition zone at 80 uM after 24 hrs by Kirby -Baur disc diffusion method; type: functional; conditions: ATCC 35218, 24 h, read-out: DIZ; in short: as §4
# Pseudomonas aeruginosa [19] = assay: Antimicrobial activity against Pseudomonas aeruginosa ATCC 15499 after 24 hrs by broth micro serial dilution method; type: functional; conditions: ATCC 15499, 24 h; in short: as §3
# Pseudomonas aeruginosa [20] = assay: Antimicrobial activity against Pseudomonas aeruginosa ATCC 15499 assessed as diameter of inhibition zone at 20 uM after 24 hrs by Kirby -Baur disc diffusion method; type: functional; conditions: ATCC 15499, 24 h, read-out: DIZ; in short: as §4
# Pseudomonas aeruginosa [21] = assay: Antimicrobial activity against Pseudomonas aeruginosa ATCC 15499 assessed as diameter of inhibition zone at 40 uM after 24 hrs by Kirby -Baur disc diffusion method; type: functional; conditions: ATCC 15499, 24 h, read-out: DIZ; in short: as §4
# Pseudomonas aeruginosa [22] = assay: Antimicrobial activity against Pseudomonas aeruginosa ATCC 15499 assessed as diameter of inhibition zone at 80 uM after 24 hrs by Kirby -Baur disc diffusion method; type: functional; conditions: ATCC 15499, 24 h, read-out: DIZ; in short: as §4
# Salmonella typhi [23] = assay: Antimicrobial activity against Salmonella typhi ATCC 23564 after 24 hrs by broth micro serial dilution method; type: functional, Salmonella enterica subsp. enterica serovar Typhi; conditions: Salmonella enterica, ATCC 23564, 24 h
# Salmonella typhi [24] = assay: Antimicrobial activity against Salmonella typhi ATCC 23564 assessed as diameter of inhibition zone at 20 uM after 24 hrs by Kirby -Baur disc diffusion method; type: functional, Salmonella enterica subsp. enterica serovar Typhi; conditions: Salmonella enterica, ATCC 23564, 24 h; read-out: DIZ
# Salmonella typhi [25] = assay: Antimicrobial activity against Salmonella typhi ATCC 23564 assessed as diameter of inhibition zone at 40 uM after 24 hrs by Kirby -Baur disc diffusion method; type: functional, Salmonella enterica subsp. enterica serovar Typhi; conditions: Salmonella enterica, ATCC 23564, 24 h; read-out: DIZ
# Salmonella typhi [26] = assay: Antimicrobial activity against Salmonella typhi ATCC 23564 assessed as diameter of inhibition zone at 80 uM after 24 hrs by Kirby -Baur disc diffusion method; type: functional, Salmonella enterica subsp. enterica serovar Typhi; conditions: Salmonella enterica, ATCC 23564, 24 h; read-out: DIZ
# Bacillus cereus [27] = assay: Antimicrobial activity against Bacillus cereus MTCC 7350 after 24 hrs by broth micro serial dilution method; type: functional; conditions: MTCC 7350, 24 h; in short: as §3
# Bacillus cereus [28] = assay: Antimicrobial activity against Bacillus cereus MTCC 7350 assessed as diameter of inhibition zone at 40 uM after 24 hrs by Kirby -Baur disc diffusion method; type: functional; in short: as §4
# Bacillus cereus [29] = assay: Antimicrobial activity against Bacillus cereus MTCC 7350 assessed as diameter of inhibition zone at 80 uM after 24 hrs by Kirby -Baur disc diffusion method; type: functional; conditions: MTCC 7350, 24 h, read-out: DIZ; in short: as §4
# Staphylococcus aureus [30] = assay: Antimicrobial activity against Staphylococcus aureus ATCC 11632 after 24 hrs by broth micro serial dilution method; type: functional; conditions: ATCC 11632, 24 h; in short: as §3
# Staphylococcus aureus [31] = assay: Antimicrobial activity against Staphylococcus aureus ATCC 11632 assessed as diameter of inhibition zone at 20 uM after 24 hrs by Kirby -Baur disc diffusion method; type: functional; in short: as §4
# Staphylococcus aureus [32] = assay: Antimicrobial activity against Staphylococcus aureus ATCC 11632 assessed as diameter of inhibition zone at 40 uM after 24 hrs by Kirby -Baur disc diffusion method; type: functional; in short: as §4
# Staphylococcus aureus [33] = assay: Antimicrobial activity against Staphylococcus aureus ATCC 11632 assessed as diameter of inhibition zone at 80 uM after 24 hrs by Kirby -Baur disc diffusion method; type: functional; conditions: ATCC 11632, 24 h, read-out: DIZ; in short: as §4
compound,measurement,setting,value
COc1cc(/C=C/C(CC(/C=C/c2ccc(O)c(OC)c2)=N/c2ccc(S(N)(=O)=O)cc2)=N\c2ccc(S(N)(=O)=O)cc2)ccc1O,inhibition in vivo at 200 mg/kg,Mus musculus,12.9%
same,IC50,HCT-116,100 µM
same,IC50,QG-56,> 100 µM
same,IC50,HeLa,100 µM
same,IC50,HepG2,> 100 µM
same,MIC,Trichoderma viride [1],40 µM
same,inhibition zone (IZ),Trichoderma viride [2],inactive
same,zone of inhibition at 40 µM,Trichoderma viride [3],10 mm
same,zone of inhibition at 80 µM,Trichoderma viride [4],11 mm
same,MIC,Curvularia lunata [5],> 80 µM
same,inhibition zone (IZ),Curvularia lunata [6],inactive
same,inhibition zone (IZ),Curvularia lunata [7],inactive
same,MIC,Aspergillus flavus [8],inactive
same,zone of inhibition at 80 µM,Curvularia lunata [9],9 mm
same,inhibition zone (IZ),Aspergillus flavus [10],inactive
same,MIC,Aspergillus niger [11],> 80 µM
same,inhibition zone (IZ),Aspergillus niger [12],inactive
same,inhibition zone (IZ),Aspergillus niger [13],inactive
same,zone of inhibition at 80 µM,Aspergillus niger [14],9 mm
same,MIC,Escherichia coli [15],40 µM
same,diameter of the inhibition zone (DIZ),Escherichia coli [16],inactive
same,zone of inhibition at 40 µM,Escherichia coli [17],10 mm
same,zone of inhibition at 80 µM,Escherichia coli [18],12 mm
same,MIC,Pseudomonas aeruginosa [19],40 µM
same,zone of inhibition at 20 µM,Pseudomonas aeruginosa [20],9 mm
same,zone of inhibition at 40 µM,Pseudomonas aeruginosa [21],11 mm
same,zone of inhibition at 80 µM,Pseudomonas aeruginosa [22],18 mm
same,MIC,Salmonella typhi [23],40 µM
same,zone of inhibition at 20 µM,Salmonella typhi [24],9 mm
same,zone of inhibition at 40 µM,Salmonella typhi [25],11 mm
same,zone of inhibition at 80 µM,Salmonella typhi [26],16 mm
same,MIC,Bacillus cereus [27],40 µM
same,diameter of the inhibition zone (DIZ),Bacillus cereus [28],inactive
same,zone of inhibition at 80 µM,Bacillus cereus [29],11 mm
same,MIC,Staphylococcus aureus [30],> 80 µM
same,diameter of the inhibition zone (DIZ),Staphylococcus aureus [31],inactive
same,diameter of the inhibition zone (DIZ),Staphylococcus aureus [32],inactive
same,zone of inhibition at 80 µM,Staphylococcus aureus [33],10 mm
